Experiments:
hTERT-RPTEC-OAT1 [1] = type: in vitro ADME, human; details: 96-well plates; for Accumulation in cells versus medium: 24 h, cell lysates and media, OAT1-overexpressing cells
Summary of the method: (§1)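 Cells seeded uncoated at 32,000 per well in 96-well plates, grown 6 days at 37°C, 5% CO2, medium changed every 48 h. Exposed to test compound in 150 μL medium (PFAS 5 μM final). Medium sampled at 4 and 24 h; cells PBS-rinsed and M-PER lysed at 24 h. Acetonitrile precipitation with internal standards, then LC-MS/MS. Two-compartment model, P ratio = medium/cell concentration; n ≥ 3.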

hTERT-RPTEC [2] = test: Uptake / intracellular accumulation and P ratio, hTERT-RPTEC in 96-well plates; type: in vitro ADME, human; details: 24 h, cell lysates and media
Summary of the method: as §1

hTERT-RPTEC-OAT1 [3] = test: Directional transport, recovery and P ratio, hTERT-RPTEC-OAT1 Transwells; type: in vitro ADME, human; details: for Recovery pattern, apical (A→B) versus basolateral (B→A) treatment: 24 h, donor and recipient media and cell lysates
Summary of the method: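 hTERT-RPTEC-OAT1 cells seeded on fibronectin-coated (100 μg/mL, 1 h, 37°C) Transwells at 22,050 cells/insert. Cultured 2 days at 37°C, 5% CO2; inserts under 65 Ω×cm2 TEER excluded. Test compound (PFAS 5 μM final) added apically (A→B) or basolaterally (B→A), fresh medium opposite. Both chambers sampled at 4 and 24 h; cells lysed (M-PER, 10 min, RT) at 24 h. LC-MS/MS after acetonitrile precipitation with internal standards. Three-compartment Bayesian MCMC fit gave P1–P4; P ratio = P2P4/P1P3; n ≥ 4.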

[4] = set-up: species or system human; details: index chemical half-life 3.14 years divided by relative renal clearance
hTERT-RPTEC-OAT1 [5] = test: TEER barrier integrity, hTERT-RPTEC-OAT1 Transwells; type: cell-based, human; details: 24 hrs post-treatment
Summary of the method: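 Resistance read with an epithelial voltohmmeter and Ag/AgCl probes after treatment. Blank-membrane resistance subtracted, then multiplied by 0.143 cm2 growth area; reported as Ω×cm2. Pre-treatment cultures under 65 Ω×cm2 excluded; n ≥ 4.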

hTERT-RPTEC-OAT1 [6] = test: LDH release; type: cell-based, human; details: 24 hrs exposure, relative to vehicle controls, 96-well plates
Summary of the method: (§2)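 LDH activity measured with a biochemical kit in medium sampled after 24 h exposure to test compound. Expressed as % of vehicle-treated cultures. Compared by one-way ANOVA with Dunnett's post hoc test (p < 0.05). Replicates: n ≥ 3 in 96-well plates, n ≥ 4 in Transwells.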

hTERT-RPTEC [7] = test: LDH release; type: cell-based, human; details: 24 hrs exposure, relative to vehicle controls, 96-well plates
Summary of the method: as §2

hTERT-RPTEC-OAT1 [8] = test: LDH release; type: cell-based, human; details: 24 hrs exposure, relative to vehicle controls, Transwells
Summary of the method: as §2

hTERT-RPTEC-OAT1 [9] = tested on: hTERT-RPTEC-OAT1; set-up: species or system human; details: 96-well plates, two-compartment model
Summary of the method: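 96-well P ratio (medium/cell concentration, two-compartment model, assuming P1 = P2) entered a physiologically based kidney model. CLrenal,free was calculated from renal arterial blood flow (QK), proximal tubule flow (QPT) and P ratio, and predictions were set against literature human in vivo values.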

[10] = applied from the basolateral side (B→A)

SMILES: O=S(=O)(O)CCC(F)(F)C(F)(F)C(F)(F)C(F)(F)C(F)(F)C(F)(F)C(F)(F)C(F)(F)F [8:2 FTS, 8:2 Fluorotelomer sulfonic acid]
- Accumulation in cells versus medium (hTERT-RPTEC-OAT1 [1]): tended to accumulate more in cells
- Accumulation in cells versus medium (hTERT-RPTEC [2]): tended to accumulate more in cells
- Recovery pattern, apical (A→B) versus basolateral (B→A) treatment (hTERT-RPTEC-OAT1 [3]): divergent recovery patterns depending on dosing orientation

SMILES: O=S(=O)(O)C(F)(F)C(F)(F)C(F)(F)C(F)(F)F [PFBS, Perfluorobutanesulfonic acid]
- Predicted human half-life [4]: Days/Months

SMILES: O=C(O)C(F)(F)C(F)(F)C(F)(F)C(F)(F)C(F)(F)C(F)(F)C(F)(F)C(F)(F)C(F)(F)F [PFDA, Perfluorodecanoic acid]
- Accumulation in cells versus medium (hTERT-RPTEC-OAT1 [1]): tended to accumulate more in cells
- TEER (hTERT-RPTEC-OAT1 [5]; [10]): small but significant decrease in TEER
- Accumulation in cells versus medium (hTERT-RPTEC [2]): tended to accumulate more in cells
- Recovery pattern, apical (A→B) versus basolateral (B→A) treatment (hTERT-RPTEC-OAT1 [3]): divergent recovery patterns depending on dosing orientation

SMILES: O=C(O)C(F)(F)C(F)(F)C(F)(F)C(F)(F)C(F)(F)F [PFHxA, Perfluorohexanoic acid]
- Predicted human half-life [4]: Days/Months

SMILES: O=C(O)C(F)(F)C(F)(F)C(F)(F)C(F)(F)C(F)(F)C(F)(F)C(F)(F)F [PFOA, Perfluorooctanoic acid]
- LDH release (hTERT-RPTEC-OAT1 [6]): small but significant increase in LDH release

SMILES: O=S(=O)(O)C(F)(F)C(F)(F)C(F)(F)C(F)(F)C(F)(F)C(F)(F)C(F)(F)C(F)(F)F [PFOS, Perfluorooctanesulfonic acid]
- Recovery pattern, apical (A→B) versus basolateral (B→A) treatment (hTERT-RPTEC-OAT1 [3]): divergent recovery patterns depending on dosing orientation

SMILES: O=C(O)C(F)(F)C(F)(F)C(F)(F)C(F)(F)C(F)(F)C(F)(F)C(F)(F)C(F)(F)C(F)(F)C(F)(F)F [PFUnDA, Perfluoroundecanoic acid]
- Accumulation in cells versus medium (hTERT-RPTEC-OAT1 [1]): tended to accumulate more in cells
- TEER (hTERT-RPTEC-OAT1 [5]; [10]): small but significant decrease in TEER
- Accumulation in cells versus medium (hTERT-RPTEC [2]): tended to accumulate more in cells
- Recovery pattern, apical (A→B) versus basolateral (B→A) treatment (hTERT-RPTEC-OAT1 [3]): divergent recovery patterns depending on dosing orientation

SMILES: CCCCCCCC[N+](CCCCCCCC)(CCCCCCCC)CCCCCCCC.[Br-] [TAB, tetraoctyl ammonium bromide, reference compound]
- LDH release (hTERT-RPTEC [7]): significant LDH release
- TEER (hTERT-RPTEC-OAT1 [5]): pronounced reduction in TEER
- LDH release (hTERT-RPTEC-OAT1 [8]): significant LDH release
- LDH release (hTERT-RPTEC-OAT1 [6]): significant LDH release

SMILES: C[C@H](Cn1cnc2c(N)ncnc21)OCP(=O)(O)O [Tenofovir, Tenofovir (TFV), reference compound]
- P ratio, OAT1-overexpressing cells versus parental cells (hTERT-RPTEC-OAT1 [1]): roughly 100 fold lower
- Accumulation in cells versus medium (hTERT-RPTEC-OAT1 [1]): enhanced accumulation in the OAT1-overexpressing cells
- Predicted renal clearance, OAT1-overexpressing cells versus parental cells (hTERT-RPTEC-OAT1 [9]): significantly lower
- Intracellular association (hTERT-RPTEC-OAT1 [3]; ratios of measured concentrations): higher intracellular association
